# Hits are enriched below; roughly 6.8% of the tested compounds scored in any of these assays.
# HSF1 inh = HSF1 inhibition | NIH3T3-HGL HSE-luciferase, MG132-induced, luminescence 8 h; hits give low values | activity change, negative = inhibition, % at 7.5 µM (by protocol) | actives 0.77% (n = 300,000) | AID 2098;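 active = more than half of replicate wells show activity change below -50%, luminescence cut by over half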;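 also: luciferase reports HSF-1 transcriptional activity via heat shock element; 0% = median of DMSO wells and -100% = zero luminescence signal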
# HSF-1 act = increases HSF-1 driven luciferase reporter signal; NIH3T3-HGL HSF-1 luciferase reporter, MG132, 8 h; 100% = twice DMSO control signal; activation, % at 9 µM; actives 1.7% (n = 300,000); AID 504408;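 active = mean replicate activation of at least 50% with a set share of replicates each reaching 50%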;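 also: 0% = median of the neutral control wells and 100% = twice that signal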
# AI-2 QS modul = modulators of Vibrio harveyi AI-2 quorum sensing system; actives 0.4% (n = 300,000); activity change, % at 7.5 µM; AID 2094; Vibrio harveyi JMH597 AI-2 luminescence/OD600 ratio, 9 h; hits give low values; strain lacks LuxN and CqsS sensors; 0 = neutral-control median; in the data active = activity change below about -75%, passing the limit was not always enough;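 also: luminescence divided by OD600 gain over 9 h not by final OD600 alone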
# ALR inh = blocks human ALR sulfhydryl oxidase activity; P55789; purified ALR, DTT oxidation, H2O2 HRP-luminol luminescence; inhibition, % (no concentration beside the values); actives 3.8% (n = 290,000); AID 485317;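 active = mean replicate inhibition above about 79%, with every replicate also reaching it, limit read from the data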
# Target sequence (P55789 whole entry, looked up): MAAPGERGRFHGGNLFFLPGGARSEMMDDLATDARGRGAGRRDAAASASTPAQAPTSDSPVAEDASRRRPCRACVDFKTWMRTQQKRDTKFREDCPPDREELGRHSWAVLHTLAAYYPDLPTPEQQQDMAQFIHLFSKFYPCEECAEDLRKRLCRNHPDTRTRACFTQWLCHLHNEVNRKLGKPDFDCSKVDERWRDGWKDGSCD
# core dimer inh = blocks dimerization of HCV core protein; TR-FRET GST/Flag-core106 dimerization, 1536-well; inhibition, % at 5 µM; actives 0.33% (n = 300,000);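 active = inhibition above the mean of all tested compounds plus 3 SD, set per screening campaign, cut at about 45% in these data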
#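 test system = GST/Flag-tagged HCV core106 proteins | probe or stimulus = Eu donor and XL665 acceptor anti-tag antibodies | times = compound-protein-antibody incubation 4 h at 22.5 °C | signal = TR-FRET, excitation 340 nm, emission 617 and 671 nm | measure = percent inhibition of core106 dimerization signal | controls = wells lacking GST-core106 and wells with excess unlabelled core106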
# PHOSPHO1 block = inhibitors of human PHOSPHO1 phosphatase; actives 1.1% (n = 290,000); Q8TCT1; recombinant PHOSPHO1, absorbance phosphatase assay; inhibition, % at 13.3 µM; in the data active = inhibition above about 60%
# Target sequence (Q8TCT1 whole entry, looked up): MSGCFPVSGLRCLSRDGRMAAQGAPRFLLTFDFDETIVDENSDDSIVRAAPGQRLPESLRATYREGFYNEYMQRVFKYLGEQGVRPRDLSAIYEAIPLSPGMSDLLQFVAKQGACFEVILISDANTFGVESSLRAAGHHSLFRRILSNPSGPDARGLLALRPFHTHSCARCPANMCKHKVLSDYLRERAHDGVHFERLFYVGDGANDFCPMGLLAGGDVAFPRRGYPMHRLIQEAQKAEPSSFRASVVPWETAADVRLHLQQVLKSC
# The depositor's hits bear a star; x = not tested or not shown; ! = not active in a repeat.
SMILES,HSF1 inh,HSF-1 act,AI-2 QS modul,ALR inh,core dimer inh,PHOSPHO1 block
CCCNC(=O)CS(=O)Cc1nc(-c2cccc(OC)c2)oc1C (stereo unspecified),-5,-21,6,99*,-3,37
COc1ccc2c(c1)C1=NN(/C(C)=C/C(C)=O)C(c3ccc(F)cc3)C1CC2 (stereo unspecified),23,53*,4,-68,10,-5
CS(=O)(=O)N1CCN(c2nc3ccc(Cl)cc3s2)CC1,10,33,13,-4,1,37
Cc1ccccc1N1CCN(C2CCCN(C(=O)c3csc(C(C)C)n3)C2)CC1 (stereo unspecified),10,12,17,24,3,41
O=C(CSc1nc2ccccc2s1)NC1CCCC1,-5,-8,11,99*,-3,23
Cc1ccccc1NS(=O)(=O)c1cc2c(cc1C)N(C)CCO2,-2,-14,15,98*,13,-46
Cc1ccccc1Nc1nc(N)nc(COC(=O)c2ccc(O)cc2)n1,1,5,10,44,-7,-7
O=C(CSc1nnc(-c2ccncc2)o1)Nc1ccccc1Cl,1,6,10,-13,-5,-14
O=C(CCCn1ncn2c(cc3occc32)c1=O)NCc1cccc(Cl)c1,8,15,24,3,5,23
Cc1ccc2c(CC(=O)N3CCc4ccccc43)coc2c1,76,77*,8,-6,30,-19
Nc1ccc2oc(-c3ccc4nc[nH]c4c3)nc2c1,9,33,9,x,-7,-4
O/N=C/c1cccn1-c1ccc(O)cc1,-3,-10,3,99*,0,3
Cc1ccc(S(=O)(=O)N(C)c2ccc(C)c([N+](=O)[O-])c2)cc1,30,70*,8,0,6,-5
Cc1cc(C(=O)CSc2nc3ccccc3c(=O)[nH]2)c(C)n1C,13,-7,8,98*,41,2
O=S(=O)(Nc1cccc2ccccc12)c1cccs1,27,29,8,16,5,24
CCNc1nc(CSc2ccccc2)nc2sc(C)c(C)c12,13,31,-12,83*,0,-12
O=C(NC(=S)Nc1cccc(O)c1)c1ccco1,6,34,26,-46,-4,-2
COc1ccccc1CNC(=O)COC(=O)c1cc(-c2ccco2)nc2ccccc12,-1,-14,14,-10,69*,17
OC(CCc1ccncc1)c1ccccc1 (stereo unspecified),-4,-18,10,-6,-17,x
O=C(/C=C/c1ccco1)NCc1ccc2c(c1)OCO2,-5,-2,-77*,31,3,51
O=C(Nc1ccc(SC(F)F)cc1)C1CC(=O)N(Cc2ccccc2)C1 (stereo unspecified),1,20,-7,95*,0,33
CN(CC(=O)Nc1ccc(N2CCOCC2)cc1)C(=O)c1cc(F)c(F)cc1Cl,-4,-6,16,61,-1,x
Cc1ccccc1N1CCN(Cc2c(C#N)c3ccccc3n2C)CC1,4,-2,18,-1,6,9
CN(c1ccccc1)P(=O)(N(C)c1ccccc1)N(C)c1ccccc1,0,20,12,-11,-3,19
N#CC(C#N)=Cc1ccccc1OCc1ccccc1,-5,4,12,20,9,4
SMILES,HSF1 inh,HSF-1 act,AI-2 QS modul,ALR inh,core dimer inh,PHOSPHO1 block
CC(C)c1ccc(/C=C2\C(=O)N(CCN3CCOCC3)C(=S)N2C)cc1,24,66*,2,4,1,-10
COc1cc2nc(NC(=O)c3ccc(Cl)cc3)sc(=O)c2cc1OC,8,57*,11,-9,5,23
COc1cc(/C=N/NC(=S)NC2CC3C=CC2C3)cc(OC)c1OC (stereo unspecified),123,164*,17,-5,7,-32
COc1ccc(NS(=O)(=O)c2cc(OCC(N)=O)c(C)cc2Cl)cc1,-4,8,10,-13,-8,-3
CCCCNC(=O)c1onc(CSc2ccc(C)c(C)c2)c1C(=O)O,-35,-51,8,98*,7,30
Cc1ccc2c(c1)c1c3n2CC(=C2C(=O)OC(C)(C)OC2=O)NC3CCC1 (stereo unspecified),0,18,2,20,46*,30
COc1ccc(OC)c(N(CC(=O)N2CCCCC2)S(=O)(=O)c2ccc(OC)c(OC)c2)c1,9,-12,14,-10,3,0
O=C(Nc1nc2ccccc2[nH]1)C1CC1,4,18,-1,21,-1,44
CCn1cc(SCC(=O)N2CCc3ccccc32)c2ccccc21,13,-2,45,98*,-4,-6
CCOC(=O)c1c(C)[nH]c(C(=O)C(C)OC(=O)c2ccc(NC(=O)CC#N)cc2)c1C (stereo unspecified),x,x,x,99*,x,x
CC(C)C(NC(=O)OCc1ccccc1)C(=O)NCc1ccc(C(=O)O)cc1 (stereo unspecified),-10,0,15,-2,-8,-8
Cc1cc(NS(=O)(=O)c2ccc(NC(=O)c3cc4cc(Br)ccc4oc3=O)cc2)no1,-1,3,80,-7,5,-14
COc1ccc2[nH]cc(C(=O)CCl)c2c1,-5,-24,23,x,0,30
CN(CC(=O)Nc1ccc(F)cc1)C(=O)COc1ccccc1Cc1ccccc1,9,16,x,-4,2,x
O=C(N/N=C/c1cccc([N+](=O)[O-])c1)c1ccc(Br)cc1,15,9,10,29,-1,65*
CC(=O)Nc1ccc(C(=O)CSc2cc(C)c3cccc(C)c3n2)cc1,1,24,11,x,-6,-32
Cc1ccc(NC(=O)c2ccc3nccnc3c2)c(C)c1,6,10,19,3,1,12
Cc1cccc(NC(=O)C(=O)NCCCc2ccccc2)c1,37,83*,11,-7,-17,-5
COC(=O)N/N=C/c1cccc(OCCSc2ccc(Cl)cc2)c1,23,57*,27,0,7,5
O=C(N/N=C/C(Br)=C\c1ccccc1)c1cccs1,105,101*,9,-9,0,-10
N#CCc1ccc(Oc2ncccn2)cc1,-1,-18,28,-9,1,x

# Compound activity as filed in PubChem BioAssay.
